In brackets after ≈: the same amount, converted by molar mass. Activity calls are given as the source filed them. The calls are words filed in the database; no cut-off is given here.
Assays:
[1] = molecular target: Voltage-gated inwardly rectifying potassium channel KCNH2 (Homo sapiens, UniProt Q12809); assay: Inhibition of human ERG by patch clamp electrophysiological analysis
[2] = Octanol-sodium phosphate buffer partition coefficient, log D of the compound at 10 mM at pH 7.4 by shake-flask method; format: physicochemical
[3] = tested on: Mycobacterium tuberculosis; assay: Antimycobacterial activity against wild-type Mycobacterium tuberculosis H37Rv ATCC 27294 after 16 to 18 days by BACTEC 7H12B microdilution method; format: functional
[4] = molecular target: DNA gyrase subunit A/DNA gyrase subunit B (Mycobacterium tuberculosis (strain ATCC 25618 / H37Rv), UniProt P9WG45+P9WG47); assay: Inhibition of Mycobacterium tuberculosis H37Rv DNA gyrase holoenzyme-mediated supercoiling of pBR322 DNA after 90 mins by agarose gel electrophoresis
[5] = Apparent permeability from apical to basolateral side in human Caco2 cells; format: ADME, cell-based; settings: Caco-2
DNA gyrase subunit B = DNA gyrase subunit B (Mycobacterium smegmatis, UniProt P0C559); assay: Inhibition of Mycobacterium smegmatis DNA gyrase-B ATPase activity; set-up: species or system Mycolicibacterium smegmatis
[6] = Apparent permeability from basolateral to apical side in human Caco2 cells; format: ADME, cell-based; settings: Caco-2
Mus musculus [7] = assay: fT>MIC in BALB/c mouse infected with Mycobacterium tuberculosis at 20 mg/kg, po
Method in brief: (§1)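 PK was measured in infected, ABT-pretreated mice during efficacy dosing (oral, 5% dextrose pH 4−5) on day 18 or 19. Saphenous blood was taken at 5, 15 and 30 min and 1, 2, 4 and 6 h. Plasma was precipitated with acetonitrile and analysed by LC−MS/MS. AUC came from noncompartmental analysis; free AUC/MIC and %free T>MIC used the unbound fraction and MIC.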

[8] = Oral bioavailability in rat at 40 mg/kg by LC-MS/MS analysis; format: ADME, organism-based; settings: in vivo
Method in brief: (§2)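 Rats were dosed with the 5% dextrose (pH 4−5) formulation, 5 mg/kg iv and 40 mg/kg po. Plasma was precipitated with acetonitrile and analysed by LC−MS/MS with a carbamazepine internal standard. Parameters were derived by noncompartmental analysis.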

[9] = tested on: Mycobacterium tuberculosis; assay: Antimycobacterial activity against Mycobacterium tuberculosis infected in aminobenzotriazole-pretreated BALB/c mouse chronic tuberculosis model assessed as reduction in log10CFU at 40 to 80 mg/kg, po bid for 8 weeks; format: functional, organism-based
Method in brief: (§3)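 Aerosol-infected BALB/c mice in BSL3, three per group. Treatment began 3 days (acute) or 4 weeks (chronic) after infection. ABT 100 mg/kg po in water was given 2 h before oral gavage of compound in 5% dextrose (pH 4−5 with acetic acid), 10 mL/kg, twice daily at 8 h intervals. Courses were 20 days (7 days/week) or 8 weeks (6 days/week). Lung homogenates were plated on 7H11 for cfu.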

[10] = Clearance in rat at 40 mg/kg, po and 5 mg/kg, iv by LC-MS/MS analysis; format: ADME, organism-based; settings: in vivo; method in brief: as §2
[11] = Fraction unbound in aminobenzotriazole-pretreated BALB/c mouse plasma infected with Mycobacterium tuberculosis by LC-MS/MS analysis; format: ADME, cell-free
[12] = tested on: Mycobacterium tuberculosis; assay: Antimycobacterial activity against Mycobacterium tuberculosis infected in aminobenzotriazole-pretreated BALB/c mouse chronic tuberculosis model assessed as reduction in log10CFU at 40 to 80 mg/kg, po bid for 20 days; format: functional; settings: dose mg/kg 40-80; method in brief: as §3
[13] = Ratio of fAUC in aminobenzotriazole-pretreated Mycobacterium tuberculosis infected BALB/c mouse at 20 mg/kg, po to MIC for wild-type Mycobacterium tuberculosis H37Rv ATCC 27294; method in brief: as §1
[14] = tested on: Mycobacterium tuberculosis; assay: Bactericidal activity against Mycobacterium tuberculosis H37Rv after 10 days by time kill assay; format: functional, organism-based
Method in brief: (§4)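 Time-kill in 7H9 broth with 0.2% glycerol, 0.05% Tween 80 and 10% ADC. Serial 2-fold dilutions were added to ~3 × 10^7 cfu/mL H37Rv at 37 °C. Aliquots were plated on 7H11 at days 0, 3, 7 and 10, and plates were incubated up to 28 days at 37 °C, 5% CO2, humidified. Results are given as log10 cfu per concentration.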

[15] = tested on: Mycobacterium tuberculosis; assay: Bactericidal activity against Mycobacterium tuberculosis H37Rv at 0.01 to 2 ug/ml by time kill assay; format: functional, organism-based; settings: TDE = time-dependent effect; method in brief: as §4
[16] = tested on: Mycobacterium tuberculosis; assay: Antimycobacterial activity against Mycobacterium tuberculosis infected in aminobenzotriazole-pretreated BALB/c mouse acute tuberculosis model assessed as reduction in bacterial burden at 80 to 160 mg/kg, po bid for 20 days; format: functional, organism-based; method in brief: as §3
Mus musculus [17] = assay: fT>MIC in BALB/c mouse infected with Mycobacterium tuberculosis at 80 mg/kg, po; method in brief: as §1
[18] = Ratio of fAUC in aminobenzotriazole-pretreated Mycobacterium tuberculosis infected BALB/c mouse at 80 mg/kg, po to MIC for wild-type Mycobacterium tuberculosis H37Rv ATCC 27294; method in brief: as §1
[19] = tested on: Mycobacterium tuberculosis; assay: Bactericidal activity against Mycobacterium tuberculosis H37Rv assessed as reduction in log10CFU at 0.01 to 2 ug/ml after 10 days by time kill assay; format: functional; method in brief: as §4
[20] = tested on: Mycobacterium tuberculosis; assay: Antimycobacterial activity against Mycobacterium tuberculosis infected in aminobenzotriazole-pretreated BALB/c mouse acute tuberculosis model assessed as reduction in bacterial burden at 20 mg/kg, po bid for 20 days; format: functional, organism-based; set-up: dose 20 mg/kg; method in brief: as §3
[21] = tested on: Mycobacterium tuberculosis; assay: Antimycobacterial activity against Mycobacterium tuberculosis clinical isolates after 2 to 4 weeks by BACTEC 460 radiometric assay; format: functional
[22] = tested on: Mycobacterium tuberculosis; assay: Bactericidal activity against Mycobacterium tuberculosis infected in human THP1 cells at 1 ug/ml for 7 days; format: functional, THP-1
Method in brief: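 Adherent THP-1 macrophages infected with Mtb were exposed to compound at 1 μg/mL for 7 days at 37 °C. Kill was expressed as log reduction versus the untreated control.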

DNA gyrase subunit B, sequence (P0C559 whole entry): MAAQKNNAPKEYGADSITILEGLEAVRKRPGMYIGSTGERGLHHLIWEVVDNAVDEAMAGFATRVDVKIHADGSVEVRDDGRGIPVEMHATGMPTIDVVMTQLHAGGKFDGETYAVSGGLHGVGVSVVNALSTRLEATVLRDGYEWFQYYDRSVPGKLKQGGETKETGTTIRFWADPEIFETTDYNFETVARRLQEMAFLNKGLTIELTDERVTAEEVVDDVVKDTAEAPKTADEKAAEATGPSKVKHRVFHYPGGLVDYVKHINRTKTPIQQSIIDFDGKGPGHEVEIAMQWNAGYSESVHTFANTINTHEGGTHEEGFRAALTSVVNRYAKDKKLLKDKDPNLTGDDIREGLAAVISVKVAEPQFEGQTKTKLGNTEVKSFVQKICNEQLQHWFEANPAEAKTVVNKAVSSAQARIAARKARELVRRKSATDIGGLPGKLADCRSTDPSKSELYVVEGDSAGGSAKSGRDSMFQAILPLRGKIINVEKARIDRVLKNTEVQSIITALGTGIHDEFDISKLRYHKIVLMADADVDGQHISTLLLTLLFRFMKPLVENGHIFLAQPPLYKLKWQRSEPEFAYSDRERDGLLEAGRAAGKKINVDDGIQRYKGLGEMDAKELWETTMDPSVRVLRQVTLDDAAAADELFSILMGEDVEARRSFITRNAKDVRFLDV
DNA gyrase subunit A/DNA gyrase subunit B, sequence (P9WG45 whole entry): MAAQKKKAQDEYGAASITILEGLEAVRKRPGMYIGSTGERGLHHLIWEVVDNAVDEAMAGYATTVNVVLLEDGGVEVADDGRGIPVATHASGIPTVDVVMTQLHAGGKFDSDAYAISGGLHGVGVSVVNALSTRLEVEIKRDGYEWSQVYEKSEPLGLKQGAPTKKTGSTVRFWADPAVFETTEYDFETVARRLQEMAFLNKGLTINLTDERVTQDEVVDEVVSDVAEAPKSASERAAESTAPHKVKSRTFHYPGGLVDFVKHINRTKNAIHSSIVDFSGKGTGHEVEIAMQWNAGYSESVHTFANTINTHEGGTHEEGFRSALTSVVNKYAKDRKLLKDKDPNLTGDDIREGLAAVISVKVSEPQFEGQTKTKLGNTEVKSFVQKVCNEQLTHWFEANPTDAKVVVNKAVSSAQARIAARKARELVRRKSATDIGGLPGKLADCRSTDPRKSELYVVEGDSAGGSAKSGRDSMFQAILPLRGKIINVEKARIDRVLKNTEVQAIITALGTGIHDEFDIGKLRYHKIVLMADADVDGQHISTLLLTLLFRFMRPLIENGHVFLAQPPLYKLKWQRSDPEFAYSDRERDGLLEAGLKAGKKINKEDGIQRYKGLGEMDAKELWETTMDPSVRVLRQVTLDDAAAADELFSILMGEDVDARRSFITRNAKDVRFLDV
DNA gyrase subunit A/DNA gyrase subunit B, sequence (P9WG47 whole entry): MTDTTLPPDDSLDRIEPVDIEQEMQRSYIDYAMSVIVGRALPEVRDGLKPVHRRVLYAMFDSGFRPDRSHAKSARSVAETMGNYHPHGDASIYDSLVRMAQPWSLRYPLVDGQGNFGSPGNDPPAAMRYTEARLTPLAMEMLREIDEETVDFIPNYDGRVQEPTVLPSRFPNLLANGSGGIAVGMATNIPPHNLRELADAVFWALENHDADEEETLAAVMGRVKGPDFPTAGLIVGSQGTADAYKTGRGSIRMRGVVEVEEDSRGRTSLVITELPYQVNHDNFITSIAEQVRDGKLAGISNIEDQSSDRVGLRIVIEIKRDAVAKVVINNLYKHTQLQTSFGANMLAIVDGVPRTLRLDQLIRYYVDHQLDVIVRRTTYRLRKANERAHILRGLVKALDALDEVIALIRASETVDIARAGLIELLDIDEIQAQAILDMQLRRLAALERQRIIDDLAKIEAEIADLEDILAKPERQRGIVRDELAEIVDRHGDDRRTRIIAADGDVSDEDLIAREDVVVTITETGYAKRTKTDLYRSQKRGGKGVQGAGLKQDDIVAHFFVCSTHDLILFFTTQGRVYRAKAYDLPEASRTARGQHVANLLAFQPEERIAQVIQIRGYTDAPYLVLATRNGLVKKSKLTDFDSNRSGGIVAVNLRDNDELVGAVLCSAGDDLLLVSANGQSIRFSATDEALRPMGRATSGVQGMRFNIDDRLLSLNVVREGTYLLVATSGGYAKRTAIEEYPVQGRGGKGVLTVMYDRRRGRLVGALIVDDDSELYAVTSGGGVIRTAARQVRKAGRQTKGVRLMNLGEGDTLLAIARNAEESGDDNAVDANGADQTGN
Voltage-gated inwardly rectifying potassium channel KCNH2, sequence (Q12809 whole entry): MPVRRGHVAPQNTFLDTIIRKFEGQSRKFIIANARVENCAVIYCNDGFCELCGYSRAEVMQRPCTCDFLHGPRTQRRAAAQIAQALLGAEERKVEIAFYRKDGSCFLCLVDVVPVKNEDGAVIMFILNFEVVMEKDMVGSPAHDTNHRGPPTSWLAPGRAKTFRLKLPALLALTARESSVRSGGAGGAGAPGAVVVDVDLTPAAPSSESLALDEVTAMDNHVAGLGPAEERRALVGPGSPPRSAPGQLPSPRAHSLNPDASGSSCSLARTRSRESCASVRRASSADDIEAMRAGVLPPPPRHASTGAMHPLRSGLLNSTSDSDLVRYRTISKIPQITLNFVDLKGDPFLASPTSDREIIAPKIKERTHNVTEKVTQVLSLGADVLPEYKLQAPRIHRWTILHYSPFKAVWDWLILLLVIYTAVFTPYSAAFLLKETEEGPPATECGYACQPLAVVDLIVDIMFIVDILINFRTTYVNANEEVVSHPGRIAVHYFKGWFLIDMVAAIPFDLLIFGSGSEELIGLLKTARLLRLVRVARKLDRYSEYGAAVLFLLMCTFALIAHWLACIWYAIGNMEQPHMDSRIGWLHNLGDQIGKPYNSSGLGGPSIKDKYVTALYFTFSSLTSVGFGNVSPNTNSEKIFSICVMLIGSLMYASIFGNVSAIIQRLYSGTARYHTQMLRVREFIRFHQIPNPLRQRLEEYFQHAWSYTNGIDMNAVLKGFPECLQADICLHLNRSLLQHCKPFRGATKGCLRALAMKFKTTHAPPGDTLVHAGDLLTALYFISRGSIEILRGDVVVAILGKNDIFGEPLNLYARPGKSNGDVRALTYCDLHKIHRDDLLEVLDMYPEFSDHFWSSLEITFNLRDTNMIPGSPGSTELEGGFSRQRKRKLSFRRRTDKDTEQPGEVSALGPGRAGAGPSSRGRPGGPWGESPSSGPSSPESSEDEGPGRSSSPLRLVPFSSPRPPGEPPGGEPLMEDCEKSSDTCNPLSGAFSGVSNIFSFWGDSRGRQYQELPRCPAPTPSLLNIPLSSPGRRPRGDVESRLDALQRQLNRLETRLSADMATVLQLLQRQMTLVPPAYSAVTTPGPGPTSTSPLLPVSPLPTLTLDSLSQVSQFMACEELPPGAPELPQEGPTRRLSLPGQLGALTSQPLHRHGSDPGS

SMILES | IC50 [1] [µM] | logD at 10000 µM [2] | MIC [3] [µg/mL] | IC50 [4] [µM] | Papp A→B [5] [×10⁻⁶ cm/s] | Papp B→A [6] [×10⁻⁶ cm/s] | also measured
COc1cnc2ncc(=O)n(CCN3CCC(NCc4cnc(C)c(C#N)c4)CC3)c2c1 | > 100 | 0.38 | 0.13 (≈ 0.3 µM) | – | – | – | –
COc1ccc2ccc(=O)n(CCN3CCC(NCc4ccc5c(n4)NC(=O)CO5)CC3)c2n1 | 21 | 0.8 | 0.25 (≈ 0.538 µM) | 0.15 | 1.1 | 25 | IC50 (DNA gyrase subunit B): > 100 µM
Cc1ncc(CNC2CCN(CCn3c(=O)ccc4ccc(C#N)cc43)CC2)cc1C#N | 26 | 1.3 | 0.06 (≈ 0.141 µM) | 0.25 | 13.6 | 7.4 | fT>MIC (Mus musculus [7]): 58%; bioavailability [8]: > 100%; IC50 (DNA gyrase subunit B): > 100 µM; Activity [9]: Active; clearance [10]: 41 mL/min/kg; fraction unbound [11]: 0.43; log10cfu [12]: 0.5; fAUC/MIC [13]: 159
O=C1COc2ccc(CN[C@H]3CCN(CCn4c(=O)ccc5ncc(F)cc54)C[C@H]3F)nc2N1 | – | 0.47 | 0.13 (≈ 0.276 µM) | 0.24 | 8.1 | 12.3 | bioavailability [8]: > 100%; Activity [14]: Dose-dependent effect; Activity [15]: tde; Activity [16]: Active; clearance [10]: 63 mL/min/kg; fT>MIC (Mus musculus [17]): 58%; fraction unbound [11]: 0.44; fAUC/MIC [18]: 175; log10cfu [19]: >3
Cc1ncc(CNC2CCN(CCn3c(=O)ccc4ncc(F)cc43)CC2)cc1C#N | 69 | 0.81 | 0.25 (≈ 0.595 µM) | – | 18 | 9.8 | –
COc1cnc2ccc(=O)n(CCN3CCC(NCc4cnc(C)c(C#N)n4)CC3)c2c1 | 69 | 0.89 | 0.5 (≈ 1.15 µM) | – | – | – | –
COc1cnc2ccc(=O)n(CCN3CCC(NC(=O)c4cnc(C)c(C#N)c4)CC3)c2c1 | 74 | 1.4 | 0.13 (≈ 0.291 µM) | – | 4.2 | 13 | –
COc1ccc2ncc(=O)n(CCN3CCC(NCc4cnc(C)c(C#N)c4)CC3)c2n1 | 13 | 1.65 | 0.13 (≈ 0.3 µM) | – | – | – | –
N#Cc1ccc2ccc(=O)n(CCN3CCC(NCc4ccc5c(n4)NC(=O)CO5)CC3)c2c1 | – | 0.4 | 0.13 (≈ 0.284 µM) | 0.11 | 2 | 12.6 | bioavailability [8]: 11%; IC50 (DNA gyrase subunit B): > 100 µM; clearance [10]: 187 mL/min/kg; Activity [20]: Active; MIC90 [21]: < 0.5 µg/mL
CO[C@H]1/C=C/O[C@@]2(C)Oc3c(C)c(O)c4c(O)c(c(/C=N/N5CCN(C)CC5)c(O)c4c3C2=O)NC(=O)/C(C)=C\C=C\[C@H](C)[C@H](O)[C@@H](C)[C@@H](O)[C@@H](C)[C@H](OC(C)=O)[C@@H]1C [RIFAMPIN] | – | – | 0.015 (≈ 0.0182 µM) | – | – | – | –
COc1c(N2C[C@@H]3CCCN[C@@H]3C2)c(F)cc2c(=O)c(C(=O)O)cn(C3CC3)c12 [MOXIFLOXACIN] | – | – | 0.06 (≈ 0.149 µM) | – | – | – | LCK [22]: 2.3
COc1cnc2ccc(=O)n(CCN3CC[C@@H](NCc4cnc(C)c(C#N)c4)[C@@H](OC)C3)c2c1 | – | 0.99 | 0.06 (≈ 0.13 µM) | – | 11.7 | 9.9 | bioavailability [8]: 73%; clearance [10]: 54 mL/min/kg
Cc1ncc(CN[C@@H]2CCN(CCn3c(=O)ccc4ccc(C#N)cc43)C[C@@H]2F)cc1C#N | – | 1.29 | 0.25 (≈ 0.562 µM) | – | 14.5 | 13 | –
Cc1nc(CNC2CCN(CCn3c(=O)ccc4ccc(C#N)cc43)CC2)ccc1C#N | 5.3 | 1.1 | > 16 | > 100 | 17.1 | 9.1 | IC50 (DNA gyrase subunit B): > 100 µM
COc1cnc2ccc(=O)n(CCN3CC[C@@H](NCc4cnc(C)c(C#N)c4)[C@@H](F)C3)c2c1 | 90 | 1.29 | 0.06 (≈ 0.133 µM) | 0.25 | 13.6 | 7.4 | LCK [22]: 1.3; bioavailability [8]: 52%; clearance [10]: 42 mL/min/kg
COc1cnc2ccc(=O)n(CCN3CC[C@@H](NCc4ccc5c(n4)NC(=O)CO5)[C@@H](OC)C3)c2c1 | > 100 | 0.4 | 0.13 (≈ 0.263 µM) | – | – | – | –
COc1cnc2ccc(=O)n(CCN3CC[C@@H](NCc4ccc5c(n4)NC(=O)CO5)[C@@H](F)C3)c2c1 | – | 0.64 | 0.03 (≈ 0.0622 µM) | – | 4.1 | 10.8 | –
COc1cnc2ccc(=O)n(CCN3CCC(NCc4cnc(OC)c(C#N)c4)CC3)c2c1 | 12 | 1.2 | 0.06 (≈ 0.134 µM) | – | 13 | 9 | –
Cc1ncc(CNC2CCN(CCn3c(=O)ccc4c3ccc(=O)n4C)CC2)cc1C#N | 33 | -0.6 | > 32 | – | – | – | –
CC1COc2c(N3CCN(C)CC3)c(F)cc3c(=O)c(C(=O)O)cn1c23 (centres undefined) [OFLOXACIN] | – | – | 0.5 (≈ 1.38 µM) | – | – | – | MIC90 [21]: > 8 µg/mL
NNC(=O)c1ccncc1 [ISONIAZID] | – | – | 0.06 (≈ 0.438 µM) | – | – | – | –
COc1cc(C#N)c2ccc(=O)n(CCN3CCC(NCc4cnc(C)c(C#N)c4)CC3)c2c1 | 2.5 | 1.86 | 0.01 (≈ 0.0219 µM) | 0.065 | 10 | 4.7 | bioavailability [8]: 59%; clearance [10]: 10 mL/min/kg
O=C(O)c1cn(C2CC2)c2cc(N3CCNCC3)c(F)cc2c1=O [CIPROFLOXACIN] | – | – | 0.25 (≈ 0.754 µM) | – | – | – | –
N#Cc1ccc2ccc(=O)n(CCN3CCC(NCc4cc5c(cn4)OCCO5)CC3)c2c1 | – | 0.7 | 2 (≈ 4.49 µM) | 1.05 | 1.9 | 38.3 | IC50 (DNA gyrase subunit B): > 100 µM
Cc1ncc(CN[C@@H]2CCN(CCn3c(=O)ccc4ncc(F)cc43)C[C@@H]2F)cc1C#N | – | 0.92 | 0.25 (≈ 0.57 µM) | – | 17.7 | 15.4 | bioavailability [8]: > 100%; clearance [10]: 30 mL/min/kg
COc1ccc2c(ccc(=O)n2CCN2CCC(NCc3cnc(C)c(C#N)c3)CC2)n1 | 10 | – | 4 (≈ 9.25 µM) | – | – | – | –
